According to ChEMBL document CHEMBL4732178, “Dioxotriazine derivatives as a new class of P2X receptor antagonists: Identification of a lead and initial SAR studies” (Bioorg Med Chem Lett, 2021):

Assays:
[1] = Clearance in rat at 0.5 mg/kg, iv or 1 mg/kg, po; type: ADME, organism-based; conditions: in vivo
[2] = Oral bioavailability in rat or 1 mg/kg; type: ADME, organism-based; conditions: in vivo
[3] = Microsomal stability in human liver microsomes assessed as parent compound remaining incubated for 30 mins in presence or absence of NADPH generating system; type: ADME, Microsome; conditions: read-out: Stabilty
In short: (§1)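 Compound incubated 30 min at 37 °C with human or rat liver microsomes (0.5 mg protein/mL), with or without NADPH-generating system; percent parent remaining reported.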

[4] = Microsomal stability in rat liver microsomes assessed as parent compound remaining incubated for 30 mins in presence or absence of NADPH generating system; type: ADME, Microsome; conditions: read-out: Stabilty; in short: as §1
[5] = Half life in rat at 0.5 mg/kg, iv or 1 mg/kg, po; type: ADME, organism-based; conditions: in vivo
[6] = Clearance in rat at 1 mg/kg, iv or 3 mg/kg, po; type: ADME, organism-based; conditions: in vivo
[7] = Oral bioavailability in rat at 3 mg/kg; type: ADME, organism-based; conditions: in vivo
[8] = Cmax in rat at 3 mg/kg, po; type: ADME, organism-based; parameters: route oral, dose 3 mg/kg; conditions: in vivo
[9] = Half life in rat at 1 mg/kg, iv or 3 mg/kg, po; type: ADME, organism-based; conditions: in vivo
[10] = AUC in rat at 3 mg/kg, po; type: ADME, organism-based; parameters: dose 3 mg/kg; conditions: in vivo

Structure (SMILES)	remaining at 0.5 h [3] [%]	remaining at 0.5 h [4] [%]	other results
CC(C)Oc1ccc(Nc2nc(=O)n(C(C)C)c(=O)n2Cc2ccc(Cl)cc2)cc1			clearance [1]: 23.9 mL/min/kg; bioavailability [2]: 25.2%
CC(C)Oc1ccc(Nc2nc(=O)n(CCC#N)c(=O)n2Cc2ccc(Cl)cc2)cc1F	59	30	
CC(=O)n1c(=O)nc(Nc2ccc(OC(C)C)c(F)c2)n(Cc2ccc(Cl)cc2)c1=O	0	2	
CC(C)Oc1ccc(Nc2nc(=O)n(CCC(N)=O)c(=O)n2Cc2ccc(Cl)cc2)cc1F	94	61	
CC(C)Oc1ccc(Nc2nc(=O)n(CCCC(=O)O)c(=O)n2Cc2ccc(Cl)cc2)cc1F	106	103	
CC(C)Oc1ccc(Nc2nc(=O)n(CC#N)c(=O)n2Cc2ccc(Cl)cc2)cc1F	68	41	
CCn1c(=O)nc(Nc2ccc(OC(C)C)c(F)c2)n(Cc2ccc(Cl)cc2)c1=O	86	42	
CC(C)Oc1ccc(Nc2nc(=O)n(CCO)c(=O)n2Cc2ccc(Cl)cc2)cc1F	92	60	
CC(C)Oc1ccc(Nc2nc(=O)n(CCCCO)c(=O)n2Cc2ccc(Cl)cc2)cc1F	59	36	
CC(C)Oc1ccc(Nc2nc(=O)n(CCC(=O)O)c(=O)n2Cc2ccc(Cl)cc2)cc1F	92	99	
CC(=O)NCCCn1c(=O)nc(Nc2ccc(OC(C)C)c(F)c2)n(Cc2ccc(Cl)cc2)c1=O	47	15	
CC(C)Oc1ccc(Nc2nc(=O)[nH]c(=O)n2Cc2ccc(Cl)cc2)cc1F	78	54	
CC(C)Oc1ccc(/N=c2\[nH]c(=O)n(CC(=O)O)c(=O)n2Cc2ccc(Cl)cc2)cc1Cl			half-life [5]: 2.1 h; clearance [1]: 1.7 mL/min/kg; bioavailability [2]: 71.2%
CC(C)Oc1ccc(Nc2nc(=O)n(CCCO)c(=O)n2Cc2ccc(Cl)cc2)cc1F	82	29	
CC(C)Oc1ccc(Nc2nc(=O)n(CC(=O)O)c(=O)n2Cc2ccc(Cl)cc2)cc1F	99	97	
CC(=O)NCCn1c(=O)nc(Nc2ccc(OC(C)C)c(F)c2)n(Cc2ccc(Cl)cc2)c1=O	45	1	
CC(C)Oc1ccc(Nc2nc(=O)n(Cc3ccccc3)c(=O)n2Cc2ccc(Cl)cc2)cc1F	21	1	
CNC(=O)CCn1c(=O)nc(Nc2ccc(OC(C)C)c(F)c2)n(Cc2ccc(Cl)cc2)c1=O	86	30	
CC(C)Oc1ccc(Nc2nc(=O)n(CCC(=O)O)c(=O)n2Cc2ccc(Cl)cc2)cc1Cl			half-life [5]: 6 h; clearance [1]: 0.5 mL/min/kg; bioavailability [2]: 43.2%
CC(C)Oc1ccc(Nc2nc(=O)n(C(C)C)c(=O)n2Cc2ccc(Cl)cc2)cc1F	36	49	
CCCn1c(=O)nc(Nc2ccc(OC(C)C)c(F)c2)n(Cc2ccc(Cl)cc2)c1=O	36	35	
CC(C)Oc1ccc(Nc2nc(=O)n(CC(C)(C)C(=O)O)c(=O)n2Cc2ccc(Cl)cc2)cc1F			clearance [6]: 3 mL/min/kg; bioavailability [7]: 47.3%; Cmax [8]: 1260 ng/mL; half-life [9]: 9.6 h; AUC [10]: 6990 ng·h/mL
Cc1ccc(Cn2c(Nc3ccc(OC(C)C)c(Cl)c3)nc(=O)n(CCC(=O)O)c2=O)cc1			clearance [6]: 2.7 mL/min/kg; bioavailability [7]: 71.8%; half-life [9]: 1.6 h; AUC [10]: 14300 ng·h/mL
CC(C)Oc1ccc(Nc2nc(=O)c(CC(=O)O)cn2Cc2ccc(Cl)cc2)cc1Cl			half-life [5]: 1.8 h; clearance [1]: 8.3 mL/min/kg; bioavailability [2]: 79.9%
CC(C)Oc1ccc(Nc2cc(=O)n(CCC(=O)O)c(=O)n2Cc2ccc(Cl)cc2)cc1Cl			half-life [5]: 2.2 h; clearance [1]: 2.1 mL/min/kg; bioavailability [2]: 61.5%
COc1cc(C(C)C)c(Oc2cnc(NC(CO)CO)nc2N)cc1I			clearance [6]: 42 mL/min/kg; bioavailability [7]: 30.3%; Cmax [8]: 118 ng/mL; half-life [9]: 1.1 h; AUC [10]: 369 ng·h/mL
